Series [1] deals with Rattus norvegicus. Kind of series: Bioavailability in rat at 10 mg/kg, iv or po. The series is classed as ADME, organism-based. The settings on record: in vivo.
The subject of series [2] is Mus musculus. Kind of series: Reduction of cumulative food intake in C57BL/6N DIO mouse relative to control after 28 days at 10 mg/kg, po. The series is classed as functional. Summed up: (§1)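 DIO male C57Bl/6NCrl:BR mice (45%-fat diet, individually housed), acclimated to vehicle dosing, given compound orally once daily in 20% HPβCD for 5 or 28 days, n = 11/group. Body weight (to 0.1 g) and food intake from preweighed 3-3.5 g pellets (to 0.01 g) recorded daily; cumulative intake and % weight change at endpoint versus vehicle, ± SEM.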

The test system of series [3] is Mus musculus. Kind of series: Reduction of food intake in orally dosed C57BL/6N DIO mouse after 24 hrs at 30 mg/kg relative to control. The series is classed as functional. As to conditions: route oral. Summed up:
(§2)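 Male C57Bl/6NCrl:BR mice made obese on a 45%-fat diet, individually housed, 12 h light/dark, 22 °C; acclimated to oral 20% hydroxypropyl-β-cyclodextrin vehicle for 2-3 days. Single oral 30 mg/kg dose in 20% HPβCD; food intake weighed to 0.01 g at 2, 6 and 24 h, expressed as % of vehicle ± SEM.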

The subject of series [4] is Mus musculus. Kind of series: Reduction of cumulative food intake in C57BL/6N DIO mouse relative to control after 28 days at 30 mg/kg, po. The class given is functional. Summed up: as §1
The target of series [5] is Melanin-concentrating hormone receptor 1 (Mus musculus) (UniProt Q8JZL2). As to conditions: C57BL/6N, Brain, 10 mg/kg.
The test system of series [6] is Mus musculus. Kind of series: Change in body weight of C57BL/6N DIO mouse relative to control after 28 days at 30 mg/kg, po. The class given is functional. Summed up: as §1
The subject of series [7] is Mus musculus. Kind of series: Change in body weight of C57BL/6N DIO mouse relative to control after 5 days at 30 mg/kg, po. The class given is functional. Summed up: as §1
Series [8] deals with Mus musculus. Kind of series: Reduction of food intake in orally dosed C57BL/6N DIO mouse after 6 hrs at 30 mg/kg relative to control. The class given is functional. As to conditions: route oral. Summed up: as §2
The target in series [9] is Melanin-concentrating hormone receptor 1 (Mus musculus) (UniProt Q8JZL2). Kind of series: Receptor occupancy ex vivo by displacement of [125I]S36057 binding from MCHR1 in C57BL/6N mouse brain after 6 hrs at 30 mg/kg, po. The series is classed as functional, organism-based. The arrangement: dose 30 mg/kg. Summed up: (§3)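 Male C57Bl/6NCrl:BR mice given vehicle (HPβCD) or compound orally; killed by CO2 at 6 or 24 h post-dose (chronic studies: 24 h after last daily dose, n = 3/group). 16 µm frozen caudate putamen sections incubated 30 min at room temperature with 700 pM [125I]-S36057 in MCH-R1 binding buffer; 1 µM MCH defines nonspecific binding. Phosphorimager quantitation; % inhibition versus vehicle.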
(Displacement assays read how much labelled ligand stays bound in the presence of the test substance.)

Series [10] deals with Rattus norvegicus. Kind of series: AUC (0-6h) in rat at 10 mg/kg, po. The class given is ADME, organism-based, Plasma. The arrangement: time < 6 hr, dose 10 mg/kg, route oral. As to conditions: in vivo, 6 h.
Series [11] relates to Rattus norvegicus. Kind of series: Volume of distribution in rat at 10 mg/kg, iv or po. The class given is ADME, organism-based. The settings on record: in vivo. The arrangement: dose 10 mg/kg, route oral.
In series [12] the test system is Mus musculus. Kind of series: Reduction of food intake in orally dosed C57BL/6N DIO mouse after 2 hrs at 30 mg/kg relative to control. The series is classed as functional. The settings on record: route oral. Summed up:
as §2

For series [13], the system named is Mus musculus. Kind of series: Change in body weight of C57BL/6N DIO mouse relative to control after 5 days at 10 mg/kg, po. The class given is functional. Summed up:
as §1

The subject of series [14] is Mus musculus. Kind of series: Change in body weight of C57BL/6N DIO mouse relative to control after 28 days at 10 mg/kg, po. The class given is functional. Summed up:
as §1

Series [15] relates to Mus musculus. Kind of series: Reduction of cumulative food intake in C57BL/6N DIO mouse relative to control after 5 days at 10 mg/kg, po. The class given is functional. Summed up:
as §1

The subject of series [16] is Rattus norvegicus. Kind of series: AUC (0-24h) in rat at 10 mg/kg, po. As to conditions: in vivo, 24 h. The arrangement: time < 24 hr, dose 10 mg/kg, route oral. The class given is ADME, organism-based, Plasma.
The target of series [17] is Melanin-concentrating hormone receptor 1 (Mus musculus) (UniProt Q8JZL2). Kind of series: Receptor occupancy ex vivo by displacement of [125I]S36057 binding from MCHR1 in C57BL/6N mouse brain after 24 hrs at 30 mg/kg, po. The arrangement: dose 30 mg/kg. The series is classed as functional, organism-based. Summed up: as §3
Series [18] addresses T1, Melanin-concentrating hormone receptor 1 (Homo sapiens, UniProt Q99705). Kind of series: Displacement of [125I]MCH from human MCHR1 expressed in CHO cell. The class given is cell-based.
Series [19] has as its target T1, Melanin-concentrating hormone receptor 1. Kind of series: Inhibition of MCH-mediated calcium influx in CHO cells expressing human MCHR1 by FLIPR assay. The class given is functional, cell-based. Summed up: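 After two washes, treated with vehicle (buffer, 2% DMSO) or compound, then stimulated with 30 nM MCH; intracellular Ca²⁺ change read by FLIPR.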
The nature of series [20]: Half life in rat at 10 mg/kg, iv. The settings on record: in vivo. The arrangement: dose 10 mg/kg, route intravenous. The series is classed as ADME, organism-based.
For series [21], the system named is Mus musculus. Kind of series: Reduction of cumulative food intake in C57BL/6N DIO mouse relative to control after 5 days at 30 mg/kg, po. The series is classed as functional. Summed up:
as §1

pKi: −log10 of the molar value.

Chain of Melanin-concentrating hormone receptor 1 (Mus musculus) (Q8JZL2 whole entry): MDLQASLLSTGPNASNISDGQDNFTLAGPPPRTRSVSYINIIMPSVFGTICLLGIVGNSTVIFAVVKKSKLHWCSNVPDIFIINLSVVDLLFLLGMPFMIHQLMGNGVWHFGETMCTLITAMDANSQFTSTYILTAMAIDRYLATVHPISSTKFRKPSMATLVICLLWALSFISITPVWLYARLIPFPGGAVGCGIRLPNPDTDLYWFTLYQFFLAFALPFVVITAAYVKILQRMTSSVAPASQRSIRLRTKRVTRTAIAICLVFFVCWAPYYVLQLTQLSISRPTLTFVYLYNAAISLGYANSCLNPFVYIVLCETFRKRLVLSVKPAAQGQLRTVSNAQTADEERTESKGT
T1 sequence (Q99705 whole entry): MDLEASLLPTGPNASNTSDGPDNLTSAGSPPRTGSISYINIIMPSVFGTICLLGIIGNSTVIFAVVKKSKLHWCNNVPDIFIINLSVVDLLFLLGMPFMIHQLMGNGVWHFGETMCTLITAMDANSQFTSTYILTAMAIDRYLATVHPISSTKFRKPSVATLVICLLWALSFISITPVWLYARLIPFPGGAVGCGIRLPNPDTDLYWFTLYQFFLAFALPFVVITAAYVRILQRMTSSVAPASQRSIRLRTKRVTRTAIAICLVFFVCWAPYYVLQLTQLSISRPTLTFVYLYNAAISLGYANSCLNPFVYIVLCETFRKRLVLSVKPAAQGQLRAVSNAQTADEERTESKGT

Consider `CN1CCN(CCCN(C(=O)Nc2ccc(F)c(C(F)(F)F)c2)[C@@H]2CC[C@]3(c4ccc(C#N)cc4)C[C@H]23)CC1` (relative stereo), for which, in the series on Rattus norvegicus [1], the F was 27%. The Activity in the series with Mus musculus [2] was 87 g; with Mus musculus [4], 79.4 g; in the series on Mus musculus [6] it was -9.83%; in the series with Mus musculus [7], -6.04%; in series [9] it was 99%; in the series with Mus musculus [13], -2.26%. Moreover, the Activity in the series on Mus musculus [14] is -1.48%; in the series with Mus musculus [15] it was 14.9 g; in [17], 58%; in the series with Mus musculus [21], 11.7 g. The “Food intake (% of vehicle control)” value with Mus musculus [3] came out at 78.1%; in the series on Mus musculus [8], 76%. The molecule also had an inhibition in [5] above 65%. Besides, the figures for the AUC in the series on Rattus norvegicus [10] and with Rattus norvegicus [16] were 642 ng·h/mL and 3.9 µM·h, respectively. The Vdss with Rattus norvegicus [11] was 5.6 L/kg. For the same molecule, the “Food intake (% of vehicle)” value in the series on Mus musculus [12] is listed as 77.3%. In addition, the pKi in series [18] is 8.57. In [19], the Kb worked out at 1.9 nM. In series [20], this molecule gave a half-life of 4 h.

Usually inhibition stands for the percentage by which the read-out fell short of the control. By AUC is commonly meant concentration integrated over time. A high value points to more exposure. Usually pKi stands for the Ki on a negative log10 scale, so that one unit is a factor of ten. Read a low pKi as a large Ki. What is called half-life is the time needed for the level to fall by half in the phase considered.

(Values after ChEMBL document CHEMBL1146084, “Discovery of orally efficacious melanin-concentrating hormone receptor-1 antagonists as antiobesity agents. Synthesis, SAR, and biological evaluation of bicyclo[3.1.0]hexyl ureas” (J Med Chem, 2006).)
